# Calls of active or inactive are those of the source. The calls are words filed in the database; no cut-off is given here.
# How the values were obtained:
# [1] = Antiinflammatory activity in mouse peritoneal macrophage assessed as reduction in LPS-induced IL6 production at 1 ug/ml; type: functional; conditions: dose 1 µg/ml
# [2] = Toxicity in Swiss albino mouse assessed as morbidity at 5 to 1000 mg/kg, po administered for 7 days; type: organism-based; conditions: in vivo, 168 h, dose 5-1000 mg/kg, time 7 day
# [3] = Renal toxicity in Swiss albino mouse assessed as creatinine level at 50 mg/kg, po administered for 7 days (reference value: 0.76 +/- 0.06 mg/dl); type: organism-based; conditions: in vivo, 168 h, time 7 day
# Summary of the method: (§1)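 Single acute oral dose (5, 50, 300 or 1000 mg/kg) given to Swiss albino mice, n = 6, with 7-day observation. At the end, haematological and serum biochemical parameters were measured. Compared with untreated controls; mean ± SE, ANOVA, p < 0.05.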
# [4] = Renal toxicity in Swiss albino mouse assessed as creatinine level at 1000 mg/kg, po administered for 7 days (reference value: 0.76 +/- 0.06 mg/dl); type: organism-based; conditions: in vivo, 168 h, time 7 day; summary of the method: as §1
# [5] = Renal toxicity in Swiss albino mouse assessed as creatinine level at 5 mg/kg, po administered for 7 days (reference value: 0.76 +/- 0.06 mg/dl); type: organism-based; conditions: in vivo, 168 h, time 7 day; summary of the method: as §1
# [6] = Toxicity in Swiss albino mouse assessed as triglyceride level at 5 mg/kg, po administered for 7 days (reference value: 136.88 +/- 3.12 mg/dl); type: organism-based; conditions: in vivo, 168 h, time 7 day
# [7] = Toxicity in Swiss albino mouse assessed as WBC level at 1000 mg/kg, po administered for 7 days (reference value: 5.29 +/- 0.51 10^3/mm3); type: organism-based; conditions: in vivo, 168 h, time 7 day; summary of the method: as §1
# [8] = Selectivity index, ratio of IC50 for african green monkey Vero cells to IC50 for human K562 cells; type: toxicity; conditions: Vero cells versus K562 cells, read-out: Ratio IC50
# [9] = Antiinflammatory activity in mouse peritoneal macrophage assessed as inhibition of LPS-induced IL6 production at 10 ug/ml relative to control; type: functional; design: scale not given: the % may be the effect or the level left; conditions: dose 10 µg/ml
# [10] = Toxicity in Swiss albino mouse assessed as cholesterol level at 1000 mg/kg, po administered for 7 days (reference value: 140.17 +/- 3.76 mg/dl); type: organism-based; conditions: in vivo, 168 h, time 7 day
# [11] = molecular target: Tubulin (Homo sapiens) (UniProt P68371+Q9H4B7+P0DPH7+P68366+Q13509+Q71U36+P04350+Q3ZCM7+P07437+P68363+Q9BQE3+Q6PEY2+Q13885+Q9BVA1+Q9BUF5); assay: Induction of microtubule stabilization (unknown origin) at 0.2 to 5 uM; type: protein-complex assay; conditions: dose 0.2-5 µM
# [12] = Hepatotoxicity in Swiss albino mouse assessed as SGPT level at 5 mg/kg, po administered for 7 days (reference value: 17.01 +/- 2.33 U/L); type: toxicity, organism-based; conditions: in vivo, 168 h, time 7 day; summary of the method: as §1
# [13] = Hepatotoxicity in Swiss albino mouse assessed as albumin level at 1000 mg/kg, po administered for 7 days (reference value: 4.12 +/- 0.17 g/dl); type: toxicity, organism-based; conditions: in vivo, 168 h, time 7 day; summary of the method: as §1
# [14] = Antiinflammatory activity in mouse peritoneal macrophage assessed as reduction in LPS-induced IL6 production at 10 ug/ml; type: functional; conditions: dose 10 µg/ml
# [15] = Hepatotoxicity in Swiss albino mouse assessed as SGOT level at 300 mg/kg, po administered for 7 days (reference value: 31.51 +/- 6.31 U/L); type: toxicity, organism-based; conditions: in vivo, 168 h, time 7 day; summary of the method: as §1
# [16] = Toxicity in Swiss albino mouse assessed as change in relative brain weight at 5 to 1000 mg/kg, po administered for 7 days; type: organism-based; conditions: in vivo, 168 h, dose 5-1000 mg/kg, time 7 day
# [17] = Hepatotoxicity in Swiss albino mouse assessed as alkaline phosphatase level at 1000 mg/kg, po administered for 7 days (reference value: 260.10 +/- 26.76 U/L); type: toxicity, organism-based; conditions: in vivo, 168 h, time 7 day; summary of the method: as §1
# [18] = Hepatotoxicity in Swiss albino mouse assessed as alkaline phosphatase level at 5 mg/kg, po administered for 7 days (reference value: 260.10 +/- 26.76 U/L); type: toxicity, organism-based; conditions: in vivo, 168 h, time 7 day; summary of the method: as §1
# [19] = Toxicity in Swiss albino mouse assessed as change in relative heart weight at 5 to 1000 mg/kg, po administered for 7 days; type: organism-based; conditions: in vivo, 168 h, dose 5-1000 mg/kg, time 7 day
# [20] = system: MDA-MB-231; assay: Cytotoxicity against human MDA-MB-231 cells incubated for 72 hrs by Sulphorhodamine assay; type: functional, cell-based; conditions: MDA-MB-231, 72 h
# [21] = Hepatotoxicity in Swiss albino mouse assessed as albumin level at 5 mg/kg, po administered for 7 days (reference value: 4.12 +/- 0.17 g/dl); type: toxicity, organism-based; conditions: in vivo, 168 h, time 7 day; summary of the method: as §1
# [22] = Antiinflammatory activity in mouse peritoneal macrophage assessed as reduction in LPS-induced TNFalpha production at 10 ug/ml; type: functional; conditions: dose 10 µg/ml
# [23] = Toxicity in Swiss albino mouse assessed as behavioural changes at 5 to 1000 mg/kg, po administered for 7 days; type: organism-based; conditions: in vivo, 168 h, dose 5-1000 mg/kg, time 7 day
# [24] = Antiinflammatory activity in mouse peritoneal macrophage assessed as inhibition of LPS-induced TNFalpha production at 1 ug/ml relative to control; type: functional; design: scale not given: the % may be the effect or the level left; conditions: dose 1 µg/ml
# [25] = Toxicity in Swiss albino mouse assessed as triglyceride level at 50 mg/kg, po administered for 7 days (reference value: 136.88 +/- 3.12 mg/dl); type: organism-based; conditions: in vivo, 168 h, time 7 day
# [26] = Toxicity in Swiss albino mouse assessed as RBC level at 300 mg/kg, po administered for 7 days (reference value: 7.13 +/- 0.40 million/mm3); type: organism-based, Erythrocyte; conditions: in vivo, 168 h, time 7 day; summary of the method: as §1
# [27] = Toxicity in Swiss albino mouse assessed as RBC level at 5 mg/kg, po administered for 7 days (reference value: 7.13 +/- 0.40 million/mm3); type: organism-based, Erythrocyte; conditions: in vivo, 168 h, time 7 day; summary of the method: as §1
# [28] = system: MCF7; assay: Cytotoxicity against human MCF7 cells incubated for 72 hrs by Sulphorhodamine assay; type: functional, cell-based; conditions: MCF7, 72 h
# [29] = system: K562; assay: Cytotoxicity against human K562 cells incubated for 72 hrs by Sulphorhodamine assay; type: functional, cell-based; conditions: K562, 72 h
# [30] = Toxicity in Swiss albino mouse assessed as WBC level at 300 mg/kg, po administered for 7 days (reference value: 5.29 +/- 0.51 10^3/mm3); type: organism-based; conditions: in vivo, 168 h, time 7 day
# [31] = Toxicity in Swiss albino mouse assessed as RBC level at 50 mg/kg, po administered for 7 days (reference value: 7.13 +/- 0.40 million/mm3); type: organism-based, Erythrocyte; conditions: in vivo, 168 h, time 7 day; summary of the method: as §1
# [32] = Hepatotoxicity in Swiss albino mouse assessed as SGPT level at 300 mg/kg, po administered for 7 days (reference value: 17.01 +/- 2.33 U/L); type: toxicity, organism-based; conditions: in vivo, 168 h, time 7 day; summary of the method: as §1
# [33] = Antiinflammatory activity in mouse peritoneal macrophage assessed as inhibition of LPS-induced TNFalpha production at 10 ug/ml relative to control; type: functional; design: scale not given: the % may be the effect or the level left; conditions: dose 10 µg/ml
# [34] = Toxicity in Swiss albino mouse assessed as change in relative kidney weight at 5 to 1000 mg/kg, po administered for 7 days; type: organism-based; conditions: in vivo, 168 h, dose 5-1000 mg/kg, time 7 day
# [35] = Antiinflammatory activity in mouse peritoneal macrophage assessed as inhibition of LPS-induced IL6 production at 1 ug/ml relative to control; type: functional; design: scale not given: the % may be the effect or the level left; conditions: dose 1 µg/ml
# [36] = Toxicity in Swiss albino mouse assessed as change in relative liver weight at 5 to 1000 mg/kg, po administered for 7 days; type: organism-based; conditions: in vivo, 168 h, dose 5-1000 mg/kg, time 7 day
# [37] = Toxicity in Swiss albino mouse assessed as RBC level at 1000 mg/kg, po administered for 7 days (reference value: 7.13 +/- 0.40 million/mm3); type: organism-based, Erythrocyte; conditions: in vivo, 168 h, time 7 day; summary of the method: as §1
compound,measurement,setting,value
COc1cc(C2/C(=C/c3ccc(/C=C/C(=O)NO)cc3)C(=O)c3cc(OC)c(OC)c(OC)c32)cc(OC)c1OC (configuration not stated),Activity,[1],2617.2 pg/mL
same,Activity,[2],Non-Toxic
same,Activity,[3],0.69 mg/dL
same,Activity,[4],0.74 mg/dL
same,Activity,[5],0.58 mg/dL
same,Activity,[6],146.79 mg/dL
same,Activity,[7],4.73 10^3/mm3
same,selectivity ratio,[8],30.7
same,Activity,[9],27.01%
same,Activity,[10],157.22 mg/dL
same,Activity,[11],Active
same,Activity,[12],16.79 U/L
same,Activity,[13],4.53 g/dL
same,Activity,[14],2199.42 pg/mL
same,Activity,[15],29.93 U/L
same,Activity,[16],Non-Toxic
same,Activity,[17],277.51 U/L
same,Activity,[18],221.34 U/L
same,Activity,[19],Non-Toxic
same,IC50,[20],360 nM
same,Activity,[21],4.34 g/dL
same,Activity,[22],872.08 pg/mL
same,Activity,[23],Non-Toxic
same,Activity,[24],17.28%
same,Activity,[25],129.78 mg/dL
same,Activity,[26],8.48 million/mm3
same,Activity,[27],8.96 million/mm3
same,IC50,[28],> 100 µM
same,IC50,[29],3.27 µM
same,Activity,[30],5.75 10^3/mm3
same,Activity,[31],8.82 million/mm3
same,Activity,[32],17.95 U/L
same,Activity,[33],29.22%
same,Activity,[34],Non-Toxic
same,Activity,[35],13.14%
same,Activity,[36],Non-Toxic
same,Activity,[37],8.53 million/mm3

# — ChEMBL document CHEMBL5257120 (Bioorg Med Chem, 2023)
